Data on 18 compounds can be found in ChEMBL document CHEMBL1125286, “Zatosetron, a potent, selective, and long-acting 5HT3 receptor antagonist: synthesis and structure-activity relationships” (J Med Chem, 1992).

The structures appear in SMILES notation.

The target in assay [1] is T1, Serotonin 3 (5-HT3) receptor (Rattus norvegicus) (UniProt P35563+Q9JJ16). As to the kind of experiment: 5-hydroxytryptamine 3 receptor antagonistic activity measured by inhibition of 5-HT-induced bradycardia (iv administration 10 ug/kg dose in urethane-anesthetized rats). The format is functional, organism-based. The method, boiled down:
(§1)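 Urethane-anesthetized rats. First 5HT challenge 30 μg/kg iv gives a transient bradycardia. Once heart rate is back at steady state (≤5 min), test compound or saline goes in via the femoral vein. 5HT 30 μg/kg iv is repeated 15 min later. % inhibition is the difference between first and second bradycardia at peak, each animal its own control. Means ± SEM, groups of 3–16 rats.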

Assay [2] concerns the target T1, Serotonin 3 (5-HT3) receptor (Rattus norvegicus). As to the kind of experiment: 5-hydroxytryptamine 3 receptor antagonistic activity was measured by the inhibition of 5H+ T-induced bradycardia after iv administration of 3 ug/kg dose in urethane-anesthetized rats. The format is functional, organism-based. The method, boiled down:
(§2)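 Urethane-anesthetized rats; antagonist or saline given iv via femoral vein after heart rate settled (≤5 min) from an initial 5HT challenge (30 µg/kg iv). 5HT was given again 15 min later. Peak bradycardia measured, each rat its own control; % inhibition = difference between first and second responses. Groups of 3–16 rats, means ± SEM.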

For assay [3] the target is unchanged. As to the kind of experiment: Compound was tested for the inhibition of 5-HT-induced bradycardia after intravenous administration of 30 ug/kg dose in urethane-anesthetized rats. The assay is classed as functional, organism-based. The method, boiled down:
as §1

Assay [4] has the same target. Put plainly: 5-hydroxytryptamine 3 receptor antagonistic activity as inhibition of 5-HT-induced bradycardia after iv administration of 100 ug/kg dose in urethane-anesthetized rats. The format is functional, organism-based. The method, boiled down: as §1
The target is the same in assay [5]. Put plainly: Compound was tested for the inhibition of 5-HT-induced bradycardia after intravenous administration of 1 ug/kg dose in urethane-anesthetized rats. The assay is classed as functional, organism-based. In short, it runs like this:
as §2

The target is the same in assay [6]. Put plainly: Compound was tested for the inhibition of 5-HT-induced bradycardia after peroral administration of 100 ug/kg dose in urethane-anesthetized rats. The assay is classed as functional, organism-based. The method, boiled down:
(§3)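 Fasted rats gavaged (5 mL/kg) with antagonist or vehicle (distilled water). Urethane anesthesia and surgical preparation followed, 15–20 min before 5HT challenge. 5HT 30 µg/kg iv given 1 h after dosing, with vehicle-treated rats as controls. Peak % inhibition of bradycardia in groups of 3–11, means ± SEM.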

Assay [7] has the same target. As to the kind of experiment: Compound was tested for the inhibition of 5-HT-induced bradycardia after peroral administration of 1000 ug/kg dose in urethane-anesthetized rats. The assay is classed as functional, organism-based. The method, boiled down:
as §3

Assay [8] has the same target. Put plainly: Compound was tested for the inhibition of 5-HT-induced bradycardia after peroral administration of 10 ug/kg dose in urethane-anesthetized rats. The assay is classed as functional, organism-based. The method, boiled down:
as §3

For assay [9] the target is unchanged. As to the kind of experiment: Inhibition of 5-HT-induced bradycardia by 5-hydroxytryptamine 3+. The assay is classed as functional.
Assay [10] shares this target. As to the kind of experiment: Compound was tested for the inhibition of 5-HT-induced bradycardia after peroral administration of 0.3 mg/kg at 0.5 hours in urethane-anesthetized rats. The format is functional, organism-based. On the set-up: dose 0.3 mg/kg. The settings on record: at 0.3 mg/kg. The method, boiled down:
(§4)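 Duration study. Antagonist or vehicle is given by oral gavage to conscious rats. Rats are then urethane-anesthetized, surgically prepared and challenged with 5HT 0.03 mg/kg iv at the stated time after dosing. Peak inhibition of bradycardia is measured against vehicle-treated controls. Means ± SEM, groups of 3–11 rats.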

For assay [11] the target is unchanged. Put plainly: Compound was tested for the inhibition of 5-HT-induced bradycardia after peroral administration of 0.3 mg/kg at 1 hour in urethane-anesthetized rats. Particulars: at 0.3 mg/kg. More on the design: dose 0.3 mg/kg. The assay is classed as functional, organism-based. The method, boiled down: as §4
Assay [12] has the same target. As to the kind of experiment: Compound was tested for the inhibition of 5-HT-induced bradycardia after peroral administration of 0.3 mg/kg at 3 hours in urethane-anesthetized rats. The assay is classed as functional, organism-based. The settings on record: at 0.3 mg/kg. More on the design: dose 0.3 mg/kg. The method, boiled down:
as §4

Assay [13] shares this target. Put plainly: Compound was tested for the inhibition of 5-HT-induced bradycardia after peroral administration of 0.3 mg/kg at 6 hours in urethane-anesthetized rats. The assay is classed as functional, organism-based. On the set-up: dose 0.3 mg/kg. The settings on record: at 0.3 mg/kg. In short, it runs like this: as §4
For assay [14] the target is unchanged. As to the kind of experiment: Compound was tested for the inhibition of 5-HT-induced bradycardia after peroral administration in urethane-anesthetized rats.
Assay [15] shares this target. As to the kind of experiment: Compound was tested for the inhibition of 5-HT-induced bradycardia after intravenous administration of 0.3 ug/kg dose in urethane-anesthetized rats. The format is functional, organism-based. In short, it runs like this:
as §2

The target is the same in assay [16]. Put plainly: Compound was tested for the inhibition of 5-HT-induced bradycardia after peroral administration of 0.03 mg/kg dose in urethane-anesthetized rats at 1 hour. The format is functional, organism-based. More on the design: dose 0.03 mg/kg. In short, it runs like this: (§5)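 Duration study: antagonist or vehicle gavaged to conscious fasted rats (5 mL/kg). Rats were urethane-anesthetized and surgically prepared, then challenged with 5HT 0.03 mg/kg iv at the stated time after dosing. Vehicle-treated rats served as controls. Peak inhibition of bradycardia recorded in groups of 3–11, means ± SEM.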

Assay [17] shares this target. As to the kind of experiment: Compound was tested for the inhibition of 5-HT-induced bradycardia after peroral administration of 0.03 mg/kg dose in urethane-anesthetized rats at 16 hour. The assay is classed as functional, organism-based. More on the design: dose 0.03 mg/kg. The method, boiled down: as §5
For assay [18] the target is unchanged. Put plainly: Compound was tested for the inhibition of 5-HT-induced bradycardia after peroral administration of 0.03 mg/kg dose in urethane-anesthetized rats at 3 hour. The format is functional, organism-based. On the set-up: dose 0.03 mg/kg. The method, boiled down:
as §5

Assay [19] has the same target. As to the kind of experiment: Compound was tested for the inhibition of 5-HT-induced bradycardia after peroral administration of 0.03 mg/kg dose in urethane-anesthetized rats at 6 hour. The format is functional, organism-based. On the set-up: dose 0.03 mg/kg. The method, boiled down:
as §5

The target is the same in assay [20]. Put plainly: Compound was tested for the inhibition of 5-HT-induced bradycardia after peroral administration of 3 ug/kg dose in urethane-anesthetized rats. The assay is classed as functional, organism-based. The method, boiled down:
as §3

For assay [21] the target is unchanged. Put plainly: Compound was tested for the inhibition of 5-HT-induced bradycardia after peroral administration of 30 ug/kg dose in urethane-anesthetized rats. The format is functional, organism-based. The method, boiled down: as §3
Assay [22] shares this target. As to the kind of experiment: Compound was tested for the inhibition of 5-HT-induced bradycardia after peroral administration of 0.03 mg/kg dose in urethane-anesthetized rats at 0.05 hour. The assay is classed as functional, organism-based. More on the design: dose 0.03 mg/kg. Particulars: in the assay text read “0.5 hour” for “0.05 hour”. In short, it runs like this:
as §5

Assay [23] relates to Serotonin 3 receptor (Cavia porcellus). As to the kind of experiment: In vitro binding affinity was measured for 5-hydroxytryptamine 3 receptor in the guinea pig ileum.
Assay [24] addresses T1, Serotonin 3 (5-HT3) receptor (Rattus norvegicus). Put plainly: 5-hydroxytryptamine 3 receptor antagonistic activity was measured by the inhibition of 5H+ T-induced bradycardia after iv administration of 1000 ug/kg dose in urethane-anesthetized rats. The assay is classed as functional, organism-based. In short, it runs like this: as §1

`CN1C2CCC1CC(NC(=O)c1cc(O)cc3c1OC(C)(C)C3)C2` (stereo not given) yielded an inhibition in assay [1] of 54.7%.

With `COc1cc2c(c(C(=O)NC3CC4CCC(C3)N4C)c1)OC(C)C2` (stereo not given), the inhibition in assay [1] came out at 28.9%.

`CN1C2CCC1CC(NC(=O)c1ccc(Cl)c3c1OC(C)(C)C3)C2` (stereo not given) yielded an inhibition in assay [1] of 1.9%.

Turning to `CN1C2CCC1CC(NC(=O)c1cc(Br)cc3c1OC(C)(C)C3)C2` (stereo not given), the results for the inhibition in assay [1] and in assay [2] were 68.7% and 15.9%, respectively.

In assay [1], `COc1cc2c(c(C(=O)OC3CC4CCC(C3)N4C)c1)OC(C)C2` (stereo not given) returned an inhibition of 4.1%.

Turning to `CN1C2CCC1CC(NC(=O)c1cc(F)cc3c1OC(C)(C)C3)C2` (stereo not given), the inhibition in assay [1] turned out to be 71.7%.

In turn, `COc1cc2c(c(C(=O)NC3CC4CCC(C3)N4C)c1)OC(C)(C)C2` (stereo not given) registered an inhibition in assay [1] of 2.9%.

Turning to `CN1C2CCC1CC(NC(=O)c1c(Cl)ccc3c1OC(C)(C)C3)C2` (stereo not given), in [1], the inhibition was 0.8%.

As for `Cc1cc2c(c(C(=O)NC3CC4CCC(C3)N4C)c1)OC(C)(C)C2` (stereo not given), the inhibition was 87.1% in assay [1] and 11.2% in assay [2].

For `CN1[C@@H]2CC[C@H]1C[C@@H](NC(=O)c1cc(Cl)cc3c1OC(C)(C)C3)C2` (stereo in doubt; 50), the inhibition in [1] was 67.1%; in assay [2] it was 25.9%.

`CC1Oc2c(C(=O)OC3CC4CCC(C3)N4C)cccc2C1C` (stereo in doubt; 26): the inhibition in assay [1] is 29.9%; in assay [2] it was 1.8%; in assay [3] it was 78.7%.

In the case of `CN1[C@@H]2CC[C@H]1C[C@@H](OC(=O)c1c[nH]c3ccccc13)C2`, the inhibition came to 70.6% in assay [4]; 54.2% in assay [2]; 20.1% in assay [5]; 39.8% in [6]; 85% in assay [7]; 0.1% in [8]. The inhibition in assay [10] turned out to be 86.6%; in assay [11], 77.4%; in assay [12] it was 65.2%; in assay [13] it was 17.4%. Moreover, the ED50 was determined as 3.1 µg/kg in assay [9] and 127 µg/kg in [14].

Consider `CN1[C@@H]2CC[C@H]1C[C@@H](NC(=O)c1cc(Cl)cc3c1OC(C)(C)C3)C2` (stereo in doubt), for which the inhibition came to 84.4% in [2]; 10.8% in assay [15]; 66.2% in assay [5]; 77.6% in assay [16]; 0% in assay [17]; 61.1% in [18]. Also, the inhibition was found to be 81.4% in assay [19]; 57.1% in [8]; 19.1% in assay [20]; 77.6% in [21]; 86.4% in assay [22]. Also, the ED50 stood at 0.9 µg/kg in assay [9] and 9.2 µg/kg in assay [14]. The -Log KB in assay [23] is 8.78.

On to `CC1Cc2cccc(C(=O)NC3CC4CCC(C3)N4C)c2O1` (stereo not given), for which the inhibition worked out at 22.3% in assay [1] and 87.6% in [4].

`CN1C2CCC1CC(OC(=O)c1ccccc1Oc1ccccc1)C2` (stereo not given): the inhibition in assay [24] is 54.5%.

For the compound `CN1C2CCC1CC(OC(=O)c1cccc3c1OC(C)(C)C3)C2` (stereo not given), the inhibition in [1] is 38%; in assay [2], 20.8%.

For the compound `Cc1cc2c(c(C(=O)OC3CC4CCC(C3)N4C)c1)OCC2` (stereo not given), the figures for the inhibition in assay [1] and in assay [4] were 28.8% and 67.2%, respectively.

In turn, `CN1C2CCC1CC(CC(=O)c1ccccc1)C2` (stereo not given) registered an inhibition in [4] of 31.3%.
